Measured values: ChEMBL document CHEMBL4715702, “Overcoming multidrug resistance by targeting mitochondria with NO-donating doxorubicins” (Bioorg Med Chem, 2016)
Active and inactive are the calls of the source. The rule behind the calls is not given here.

Key:
[1] = Prodrug release in doxorubicin-resistant human HT-29 cells assessed as increase in NO level by measuring induction of P-glycoprotein nitration in plasma membrane at 5 uM incubated for 24 hrs by western blot analysis; assay type: cell membranes, Cell membrane; settings: ht-29, 24 h
Procedure, shortened: (§1)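 Cells 24 h with 5 µmol/L compound. Plasma-membrane proteins isolated by surface biotinylation, 50 µg run on SDS-PAGE, probed for Pgp with pancadherin loading control; nitration detected by Western blot, peroxidase secondary and chemiluminescence. Representative of three experiments.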

[2] = Prodrug release in human HT-29 cells assessed as increase in NO level by measuring induction of P-glycoprotein nitration in plasma membrane at 5 uM incubated for 24 hrs by western blot analysis; assay type: cell membranes, Cell membrane; settings: ht-29, 24 h; procedure, shortened: as §1
[3] = Prodrug release in human HT-29 cells assessed as increase in NO level by measuring nitrite release at 5 uM incubated for 24 hrs by spectrophotometric analysis; assay type: ADME, cell-based; settings: ht-29, 24 h
Procedure, shortened: (§2)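 After 24 h culture with 5 µmol/L compound, medium mixed 1:1 with Griess reagent, 10 min 37°C in dark, absorbance 540 nm. Cell-free blank subtracted; nitrite expressed as nmol/mg cell protein. HT29/dx maintained in 200 nmol/L DOXO. Triplicate, mean ± SD (n = 3).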

[4] = Prodrug release in doxorubicin-resistant human HT-29 cells assessed as increase in NO level by measuring nitrite release at 5 uM incubated for 24 hrs by spectrophotometric analysis; assay type: ADME, cell-based; settings: ht-29, 24 h; procedure, shortened: as §2
[5] = Prodrug release in human HT-29 cells assessed as increase in NO level by measuring plasma membrane associated MRP1/BCRP nitration mediated drug uptake at 5 uM incubated for 24 hrs by spectrofluorometric analysis; assay type: ADME, cell membranes; settings: ht-29, 24 h
Procedure, shortened: (§3)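 Cells 24 h with 5 µmol/L compound; DOXO in whole-cell lysates measured fluorimetrically (ex 475/em 553 nm), cell-free blank subtracted, converted to nmol DOXO/mg protein by calibration curve. Triplicate, mean ± SD.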

[6] = Prodrug release in doxorubicin-resistant human HT-29 cells assessed as increase in NO level by measuring plasma membrane associated MRP1/BCRP nitration mediated drug uptake at 5 uM incubated for 24 hrs by spectrofluorometric analysis; assay type: ADME, cell membranes; settings: ht-29, 24 h; procedure, shortened: as §3
[7] = Stability of the compound assessed as human serum esterase-mediated compound hydrolysis by measuring half life at 100 uM by RP-HPLC analysis; assay type: ADME, cell-free
Procedure, shortened: (§4)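 Compound from 10 mM DMSO stock added to human male AB serum preheated to 37 °C, 100 µM final, incubated at 37 ± 0.5 °C. Aliquots deproteinized with acetonitrile/0.1% HCOOH, centrifuged, filtered. Parent and degradation products quantified by RP-HPLC (234 and 480 nm) against 1–100 µM calibration. At least triplicate.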

[8] = system: HT-29; assay: Induction of apoptosis in doxorubicin-resistant human HT29 cells assessed as activation of caspase 3 using DEVD-AMC substrate at 5 uM incubated for 24 hrs by fluorescence based assay; assay type: functional, cell-based
Procedure, shortened: (§5)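 Cells 24 h in 5 µmol/L compound or fresh medium, lysed in HEPES/KOH buffer pH 7.5. 20 µg lysate incubated 1 h at 37°C with 20 µmol/L LEHD-AMC (caspase 9) or DEVD-AMC (caspase 3) in HEPES/CHAPS/sucrose/DTT buffer pH 7.5. Stopped with ice-cold 0.1% TCA; AMC fluorescence ex 380/em 460 nm, converted to nmol AMC/µg protein via AMC standards. Triplicate.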

[9] = system: HT-29; assay: Induction of apoptosis in human HT29 cells assessed as activation of caspase 3 using DEVD-AMC substrate at 5 uM incubated for 24 hrs by fluorescence based assay; assay type: functional, cell-based; procedure, shortened: as §5
[10] = system: HT-29; assay: Induction of apoptosis in doxorubicin-resistant human HT29 cells assessed as activation of caspase 9 using LEHD-AMC substrate at 5 uM incubated for 24 hrs by fluorescence based assay; assay type: functional, cell-based; procedure, shortened: as §5
[11] = system: HT-29; assay: Induction of apoptosis in human HT29 cells assessed as activation of caspase 9 using LEHD-AMC substrate at 5 uM incubated for 24 hrs by fluorescence based assay; assay type: functional, cell-based; procedure, shortened: as §5
[12] = Prodrug release in human HT-29 cells assessed as increase in NO level by measuring induction of P-glycoprotein nitration in mitochondria at 5 uM incubated for 24 hrs by western blot analysis; settings: ht-29, 24 h
Procedure, shortened: (§6)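 Cells 24 h with 5 µmol/L compound. Mitochondrial extracts, 10 µg protein, run on SDS-PAGE and probed for Pgp, porin as loading control; nitration detected by Western blot with peroxidase secondary and chemiluminescence. Representative of three experiments.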

[13] = Prodrug release in doxrubicin-resistant human HT-29 cells assessed as increase in NO level by measuring induction of P-glycoprotein nitration in mitochondria at 5 uM incubated for 24 hrs by western blot analysis; settings: ht-29, 24 h; procedure, shortened: as §6
[14] = Prodrug release in human HT-29 cells assessed as increase in NO level by measuring mitochondria associated MRP1/BCRP nitration mediated drug uptake at 5 uM incubated for 24 hrs by spectrofluorometric analysis; assay type: ADME; settings: ht-29, 24 h
Procedure, shortened: (§7)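 Cells 24 h with 5 µmol/L compound; mitochondrial fractions isolated (porin check by immunoblot), DOXO measured fluorimetrically (ex 475/em 553 nm) with blank subtraction and calibration curve; expressed as nmol DOXO/mg mitochondrial protein. Triplicate, mean ± SD.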

[15] = Prodrug release in doxorubicin-resistant human HT-29 cells assessed as increase in NO level by measuring mitochondria associated MRP1/BCRP nitration mediated drug uptake at 5 uM incubated for 24 hrs by spectrofluorometric analysis; assay type: ADME; settings: ht-29, 24 h; procedure, shortened: as §7
[16] = system: H9c2; assay: Cardiotoxicity against rat H9c2 cells assessed as LDH release at 5 uM incubated for 24 hrs; assay type: toxicity, cell-based; settings: h9c2, 24 h
Procedure, shortened: (§8)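 Extracellular medium spun 12,000 × g 5 min; cells detached, sonicated in 82.3 mmol/L triethanolamine phosphate-HCl pH 7.6. LDH activity read in medium and lysate at 340 nm over 6 min, as µmol NADH oxidized/min/dish; extracellular LDH given as % of total dish activity. Compounds from DMSO stock, 5 µM final, 1% DMSO; controls 1% DMSO. Triplicate, mean ± SD.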

[17] = system: HT-29; assay: Upregulation of iNOS protein expression in human HT-29 cells; assay type: functional, cell-based
Procedure, shortened: (§9)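 HT29 and HT29/dx cells incubated 24 h with compound or fresh medium; lysed in MLB buffer pH 7.5, sonicated, centrifuged 13,000 x g 10 min 4°C; iNOS detected in whole-cell lysate by Western blotting.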

[18] = system: HT-29; assay: Upregulation of iNOS protein expression in doxorubicin-resistant human HT-29 cells; assay type: functional, cell-based; procedure, shortened: as §9
[19] = system: HT-29; assay: Cytotoxicity against doxorubicin-resistant human HT-29 cells assessed as LDH release at 5 uM incubated for 24 hrs; assay type: functional, cell-based; procedure, shortened: as §8
[20] = system: HT-29; assay: Cytotoxicity against human HT-29 cells assessed as LDH release at 5 uM incubated for 24 hrs; assay type: functional, cell-based; procedure, shortened: as §8
[21] = Stability of the compound assessed as human serum esterase-mediated compound hydrolysis by measuring parent compound remaining at 100 uM measured after 24 hrs by RP-HPLC analysis; assay type: ADME, cell-free; settings: read-out: Stabilty; procedure, shortened: as §4

Structure (SMILES)	Activity [1]	Activity [2]	Drug metabolism [3]	Drug metabolism [4]	Drug uptake [5]	Drug uptake [6]	half-life at 100 µM [7] [h]	Activity [8]	Activity [9]	Activity [10]	Activity [11]	Activity [12]	Activity [13]	Activity [16]	Activity [17]	Activity [18]	also measured
COc1cccc2c1C(=O)c1c(O)c3c(c(O)c1C2=O)C[C@@](O)(C(=O)COC(=O)c1ccc(OCCCO[N+](=O)[O-])cc1)C[C@@H]3O[C@H]1C[C@H](N)[C@H](O)[C@H](C)O1.Cl	Not Active	Not Active	Metabolite_Detected	Metabolite_Detected	Active	Active	26.7	inactive	inactive	inactive	inactive	Not Active	Not Active				
COc1cccc2c1C(=O)c1c(O)c3c(c(O)c1C2=O)C[C@@](O)(C(=O)CO)C[C@@H]3O[C@H]1C[C@H](N)[C@H](O)[C@H](C)O1 [DOXORUBICIN]		Not Active	Metabolite_Detected		Active	Not Active								Toxic	Active	inactive	Drug uptake [14]: Active; Drug uptake [15]: Not Active
COc1cccc2c1C(=O)c1c(O)c3c(c(O)c1C2=O)C[C@@](O)(C(=O)COC(=O)c1ccc(C(=O)OCO/N=[N+](\[O-])N2CCCC2)cc1)C[C@@H]3O[C@H]1C[C@H](N)[C@H](O)[C@H](C)O1.Cl			Metabolite_Detected	Metabolite_Detected	Not Active		2.8	inactive	inactive	inactive	inactive	Not Active	Not Active				Activity [6]: Not Active
COc1cccc2c1C(=O)c1c(O)c3c(c(O)c1C2=O)C[C@@](O)(C(=O)COC(=O)c1ccc(CC(CO[N+](=O)[O-])O[N+](=O)[O-])cc1)C[C@@H]3O[C@H]1C[C@H](N)[C@H](O)[C@H](C)O1 (stereo partly drawn)	Not Active	Not Active	Metabolite_Detected	Metabolite_Detected	Active	Active	16	Active	Active	Active	Active			Non-Toxic	Active	Active	Activity [19]: Active; Activity [20]: Active; Drug uptake [14]: Active; Drug uptake [15]: Active
COc1cccc2c1C(=O)c1c(O)c3c(c(O)c1C2=O)C[C@@](O)(C(=O)COC(=O)c1ccc(OCC(CO[N+](=O)[O-])O[N+](=O)[O-])cc1)C[C@@H]3O[C@H]1C[C@H](N)[C@H](O)[C@H](C)O1.Cl (stereo partly drawn)	Not Active	Not Active	Metabolite_Detected	Metabolite_Detected	Active	Active	34.7	inactive	inactive	inactive	inactive	Not Active	Not Active				
COc1cccc2c1C(=O)c1c(O)c3c(c(O)c1C2=O)C[C@@](O)(C(=O)COC(=O)c1ccc(CCCO[N+](=O)[O-])cc1)C[C@@H]3O[C@H]1C[C@H](N)[C@H](O)[C@H](C)O1.Cl	Not Active	Not Active	Metabolite_Detected	Metabolite_Detected	Active	Active	24.6	inactive	inactive	inactive	inactive	Not Active	Not Active				
COc1cccc2c1C(=O)c1c(O)c3c(c(O)c1C2=O)C[C@@](O)(C(=O)COC(=O)CCCCCO[N+](=O)[O-])C[C@@H]3O[C@H]1C[C@H](N)[C@H](O)[C@H](C)O1.Cl	Not Active		Metabolite_Detected	Metabolite_Detected	Active	Active	4.9										
COc1cccc2c1C(=O)c1c(O)c3c(c(O)c1C2=O)C[C@@](O)(C(=O)COC(=O)CCCC(CO[N+](=O)[O-])O[N+](=O)[O-])C[C@@H]3O[C@H]1C[C@H](N)[C@H](O)[C@H](C)O1.Cl (stereo partly drawn)			Metabolite_Detected	Metabolite_Detected			6	inactive	inactive	inactive	inactive						
COc1cccc2c1C(=O)c1c(O)c3c(c(O)c1C2=O)C[C@@](O)(C(=O)COC(=O)c1ccc(Oc2no[n+]([O-])c2S(=O)(=O)c2ccccc2)cc1)C[C@@H]3O[C@H]1C[C@H](N)[C@H](O)[C@H](C)O1.Cl			Metabolite_Detected	Metabolite_Detected			> 24	Active	Active	Active	Active			Non-Toxic	Active	Active	Activity [19]: Active; Activity [20]: Active; remaining at 24 h, 100 µM [21]: 73.5%
